According to ChEMBL document CHEMBL1147405, “New bicyclam-GalCer analogue conjugates: synthesis and in vitro anti-HIV activity” (Bioorg Med Chem Lett, 2004):

What was measured:
CEM-SS [1] = experiment: Effective concentration of compound against HIV-1 LAI strain in CEM-SS cells; type: functional, cell-based; details: Homo sapiens
Summary of the method: (§1)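 CEM-SS cells infected with HIV-1 LAI. Virus replication followed by reverse transcriptase activity measurement. EC50 is the concentration inhibiting 50% of virus replication. Relative potency is the ratio to AMD3100.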

[2] = (§2) Concentration of compound causing 50% death of uninfected cells; type: cell-based; details: human, CEM-SS cells (uninfected)
Summary of the method: (§3)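 Uninfected cells of each line (CEM-SS, MT4 or PBMC) exposed to compound; CC50 taken as the concentration causing 50% death of uninfected cells.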

CEM-SS [3] = experiment: Potency of compound against HIV-1 LAI strain in CEM-SS cells relative to AMD3100; type: functional, Homo sapiens; summary of the method: as §1
GHOST CXCR4 [4] = experiment: Inhibitory concentration of compound against HIV-1 LAI strain in GHOST CXCR4 cell line; type: functional, cell-based; details: Homo sapiens
Summary of the method: (§4)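 GHOST osteosarcoma cells express CD4, CXCR4 or CCR5 plus an HIV-2 LTR-GFP reporter, grown in Dulbecco medium with 10% FCS. Seeded at 2.5 10⁵ per well; 24 h later pretreated with compound for 1 h at 37 °C. Infected with HIV-1 Lai (CXCR4) or Bal (CCR5), 2 h adsorption, washed, cultured 48 h with drug. GFP+ cells counted by flow cytometry; IC50 from median-effect plot.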

GHOST CXCR4 [5] = experiment: Potency of compound against HIV-1 LAI strain in GHOST CXCR4 cell line relative to AMD3100; type: functional, Homo sapiens; summary of the method: as §4
MT4 [6] = experiment: Potency of compound against HIV-1 IIIB strain in MT-4 cells relative to AMD3100; type: functional, Homo sapiens
Summary of the method: (§5)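 MT4 cells infected with HIV-1 IIIB. Virus-induced cytopathogenic effect scored. EC50 is the concentration protecting 50% of infected cells against cytopathogenicity. Relative potency is expressed against AMD3100.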

MT4 [7] = experiment: Effective concentration of compound against HIV-1 IIIB strain in MT-4 cells; type: functional, cell-based; details: Homo sapiens; summary of the method: as §5
[8] = as §2; type: ADME, cell-based; details: human; summary of the method: as §3
PBMC [9] = experiment: Effective concentration of compound against HIV-1 89.6 strain in PBMC cells; type: functional, cell-based; details: Homo sapiens
Summary of the method: (§6)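 PBMC infected with dual-tropic HIV-1 89.6. Virus growth measured by reverse transcriptase activity. EC50 is the concentration protecting 50% of infected cells. Relative potency is expressed against AMD3100.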

PBMC [10] = experiment: Potency of compound against HIV-1 89.6 strain in PBMC cells relative to AMD3100; type: functional, Homo sapiens; summary of the method: as §6
GHOST CCR5 = experiment: Inhibitory concentration of compound against HIV-1 Ba1 strain in GHOST CCR5 cell line; type: functional, cell-based; details: Homo sapiens; summary of the method: as §4

EC50 (CEM-SS [1])	IC50 (GHOST CXCR4 [4])	IC50 (GHOST CCR5)	SMILES	CC50 [2]	Relative potency (CEM-SS [3])	Relative potency (GHOST CXCR4 [5])	Relative potency (MT4 [6])	EC50 (MT4 [7])	CC50 ([8]; MT4 cells (uninfected))	CC50 ([8]; PBMC (uninfected))	EC50 (PBMC [9])	Relative potency (PBMC [10])
910 nM	7.1 nM	> 50000 nM	CCOC(=O)CCCCN1CCCN(Cc2ccc(CN3CCCNCCNCCCNCC3)cc2)CCNCCCNCC1	> 100000 nM	~7	~7	~10	690 nM	> 100000 nM	> 100000 nM	25 nM	~7
5200 nM	86 nM	> 50000 nM	CCCCCCCCCCCCCC(=O)N[C@@H](CCCCNC(=O)CCCCN1CCCN(Cc2ccc(CN3CCCNCCNCCCNCC3)cc2)CCNCCCNCC1)C(=O)N[C@@H](CO[C@@H]1O[C@@H](CO)[C@H](O)[C@H](O)[C@@H]1O)C(=O)O	> 50000 nM	~40	~90	~45	2800 nM	> 50000 nM	> 28000 nM	470 nM	~125
127 nM	0.95 nM	> 5000 nM	c1cc(CN2CCCNCCNCCCNCC2)ccc1CN1CCCNCCNCCCNCC1 [PLERIXAFOR]	> 10000 nM	–	–	–	65 nM	> 10000 nM	> 10000 nM	3.8 nM	–

The remaining lines, values behind:

SMILES	EC50 (CEM-SS [1])	IC50 (GHOST CXCR4 [4])	IC50 (GHOST CCR5)	CC50 [2]	Relative potency (CEM-SS [3])	Relative potency (GHOST CXCR4 [5])	Relative potency (MT4 [6])	EC50 (MT4 [7])	CC50 ([8]; MT4 cells (uninfected))	CC50 ([8]; PBMC (uninfected))	EC50 (PBMC [9])	Relative potency (PBMC [10])
CCCCCCCCCCCCCC(=O)N[C@@H](CCCCNC(=O)CCCCN1CCCNCCN(Cc2ccc(CN3CCCNCCNCCCNCC3)cc2)CCCNCC1)C(=O)N[C@@H](CO[C@@H]1O[C@@H](CO)[C@H](O)[C@H](O)[C@@H]1O)C(=O)O	6000 nM	21 nM	> 10000 nM	> 100000 nM	~50	~20	~45	2900 nM	> 100000 nM	> 10000 nM	250 nM	~65
CCCCCCCCCCCCCC(=O)N[C@@H](CO[C@@H]1O[C@@H](CO)[C@H](O)[C@H](O)[C@@H]1O)C(=O)O	10000 nM	–	–	> 100000 nM	–	–	–	> 100000 nM	> 100000 nM	–	–	–
Cc1cn([C@H]2C[C@H](N=[N+]=[N-])[C@@H](CO)O2)c(=O)[nH]c1=O [ZIDOVUDINE]	6.3 nM	–	–	–	–	–	–	9.9 nM	–	–	24 nM	–
